Only some compounds are listed: those with a hit (about 1.8% of all), similar ones and a draw of the others.
iPSC survival up: hiPSC single-cell survival enhancement; ATPlite luminescence; 100% = ROCK inhibitor wells, 0% = DMSO; survival enhancement, % at 20 µM; hit rate 0.044% among 360,000; AID 602274; in the data active = survival enhancement above about 18%;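 also: cells exposed to compounds for 16 hours before the ATP read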
H9c2 TAG inh: reduces triacylglycerol accumulation in H9c2 cells; AID 651582; Nile Red lipid (TAG) fluorescence; cells loaded with 200 µM oleic acid; inhibition, % at 12.5 µM; hit rate 0.66% among 230,000;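 active = pattern-corrected inhibition of lipid staining of at least 50% with the nuclear-stain viability signal not falling by more than 50%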
697 NFkB inh: inhibitors of the PMA/ionomycin-induced NF-kB reporter in 697 B cells | 697 B-cell NF-kB luciferase reporter, 16 h | inhibition, % at 4 µM | hit rate 0.33% among 330,000 | AID 435022; in the data active = inhibition above about 35%
Jurkat NFkB inh: inhibitors of the PMA/ionomycin-induced NF-kB reporter in Jurkat cells; inhibition, % at 4 µM; hit rate 0.53% among 330,000; PMA/ionomycin-induced NF-kB luciferase reporter, luminescence; in the data active = inhibition above about 50%
Hep lipid drop: hepatic lipid droplet formation modulation; AML12 mouse hepatocytes, oleate lipid droplets, BODIPY imaging; inhibition, % at 6.5 µM; hit rate 0.4% among 240,000;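 active = lipid droplet intensity inhibited by at least 50%, with more than 500 cells counted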
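Test system: AML12 mouse liver cells; schedule: overnight exposure; technique: high-content imaging of BODIPY-stained droplets and DAPI nuclei; read-out: % inhibition of corrected integrated BODIPY droplet signal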
Gli-Sufu antag: blocks Gli-Sufu signaling in a luciferase reporter; Sufu-KO-LIGHT fibroblasts, Gli luciferase reporter luminescence; inhibition, % at 5 µM; hit rate 0.74% among 340,000;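 active = inhibition above about 55%, limit read from the data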
H9c2 TAG conf: triacylglycerol accumulation inhibition, confirmation; hit rate 71% among 990; H9c2 lipid accumulation, Nile Red fluorescence; cells loaded with 200 µM oleic acid; shares compounds with H9c2 TAG inh; inhibition, % at 12.5 µM;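 active = mean inhibition across replicates of 40% or more; inactive = mean inhibition below 40%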
Hits are given with their value; 0 = inactive; - = no result given.

SMILES	iPSC survival up	H9c2 TAG inh	697 NFkB inh	Jurkat NFkB inh	Hep lipid drop	Gli-Sufu antag	H9c2 TAG conf
NS(=O)(=O)c1ccc(CCNC(=O)CCCNC(=O)c2ccc(Cl)cc2)cc1	0	-	0	0	0	0	-
O=C(O)CC1(CC(=O)Nc2cc(C(F)(F)F)cc(C(F)(F)F)c2)CCCCC1	0	93.8	0	0	0	0	0
COc1ccc(NC(=S)N(CCCN2CCCC2)Cc2cccn2Cc2ccc(Cl)cc2)cc1Cl	0	71.0	0	0	0	0	56.4
CCOC(=O)c1c(C)[nH]c(-c2csc(N)n2)c1C	0	63.8	-	-	0	0	0
O=C(Nc1ccc(NS(=O)(=O)c2ccccc2)cc1)c1ccc(Cl)cc1	0	0	0	0	0	0	-
COCCNc1nc(-c2ccc(OC)cc2C)c2sc(-c3ccccc3)cc2n1	0	59.6	-	-	-	-	0
COc1ccc(N/C(N)=N/c2nc(C)cc(C)n2)cc1	0	0	-	-	-	-	-
CCCCC(CC)C(=O)Nc1cc(C(=O)NCc2ccc(C)cc2)ccc1N1CCC2(CC1)CC(c1ccccc1)=NO2 (stereo not drawn)	0	55.9	0	0	0	0	54.8
CCOc1cc2[nH]c(=O)n(CCCCC(=O)N3CCCCCC3)c(=O)c2cc1OCC	0	63.1	0	0	0	0	0
CCCNC(=O)CCn1nc(-c2ccc(Cl)cc2)c2ccccc2c1=O	0	0	0	0	0	0	-
CCOc1ccccc1C1CC(=O)NC2=C1C(=O)CCC2 (stereo not drawn)	0	-	0	0	-	0	-
C=CCC[C@@H](Cc1ccc(F)cc1)C(=O)OC[C@@H](NC(=O)[C@@H](CC=C)CC(=O)N[C@H](CO)Cc1ccccc1)C(C)(C)C	0	62.1	0	0	-	0	66.3
CN(C)CCNC(=O)c1cccc2ccc(-c3ccc(-c4ccccc4)cc3)nc12	0	60.4	-	-	-	0	65.6
Cc1ccc(/C=C2\SC(=S)N(CC(=O)Nc3cccnc3)C2=O)cc1	0	-	0	0	0	0	-
CCC1SC2=NC(C)=C(C(=O)OCC(C)C)C(/C=C/c3ccccc3OC)N2C1=O (stereo not drawn)	0	71.9	0	0	-	0	0
COc1ccc(C(=O)COC(=O)c2cnc(C)cn2)cc1OC	0	0	0	0	-	0	-
NC(N)=Nc1ccc(C=C2C=Cc3ccccc32)cc1	0	60.2	-	-	-	0	61.0
Cc1cc2c(cc1C)CSC(c1ccccc1O)SC2	0	54.0	0	0	0	0	0
O=C(O)c1cc(-c2ccc(Cl)c(Cl)c2)n(-c2ccc(F)cc2)n1	0	-	0	0	-	0	-
O=C(Nc1ccc2ccccc2c1)[C@@H]1C[C@H]1[C@@H](NP(=O)(c1ccccc1)c1ccccc1)c1ccccc1	0	52.1	0	0	0	0	0
COc1cc(C#Cc2c(-c3cncn3C)n(C)c3ccc(-c4ccc(OC)c(OC)c4)cc23)cc(OC)c1	0	69.6	0	0	-	0	68.7
C=CC[C@@H](CC(=O)N[C@@H](CO)Cc1ccccc1)C(=O)N[C@H](COC(=O)[C@@H](CC=C)Cc1ccc(F)cc1)C(C)(C)C	0	0	0	0	-	0	-
COc1cc(C#Cc2c(-c3cncn3C)n(C)c3ccc(-c4ccc5cc[nH]c5c4)cc23)cc(OC)c1	0	81.5	0	0	-	0	74.4
COc1cccc(CNC(=O)CCc2nc3cc(S(=O)(=O)N4CCOCC4)ccc3n2C)c1	0	0	0	0	-	0	-
CN(C)CCNC=C(C(=O)Nc1ccc(Cl)cc1Cl)C(=O)Nc1ccc(Cl)cc1Cl	0	102.0	0	0	0	0	92.5
SMILES	iPSC survival up	H9c2 TAG inh	697 NFkB inh	Jurkat NFkB inh	Hep lipid drop	Gli-Sufu antag	H9c2 TAG conf
CN(C)S(=O)(=O)c1cccc(NC(=O)C2CCCN(C(=O)c3ccc(Cl)cc3)C2)c1 (stereo not drawn)	0	0	-	-	-	-	-
CCOc1ccccc1N1CCN(S(=O)(=O)c2ccc3c4c(cccc24)C(=O)N3)CC1	0	52.3	0	0	0	0	0
Cc1c(C(=O)N2CCOCC2)c(S(=O)(=O)Nc2ccccc2)c(C)n1C	0	-	0	0	0	0	-
CCC(C)Cn1c(S(=O)(=O)O)nc2ccccc21 (stereo not drawn)	0	0	0	0	0	0	-
CCOc1ccccc1N1CCN(CC(=O)Nc2nccs2)CC1	0	0	-	-	-	-	-
O=C(O)C1CC(=O)N(CCc2ccccc2)C1 (stereo not drawn)	0	0	0	0	0	0	-
Cc1c(C(=O)N2CC3(CC(c4cccc(NC(=O)CC(c5ccccc5)c5ccccc5)c4)=NO3)C[C@@H]2C(N)=O)cc([N+](=O)[O-])cc1[N+](=O)[O-] (stereo partly drawn)	0	54.2	0	0	0	0	42.5
COc1ccc(CNC(=O)c2ccc(N3CCC4(CC3)CC(c3ccc(Cl)cc3)=NO4)c(NC(=O)Cc3ccc(F)cc3)c2)cc1	0	60.2	0	0	-	0	43.9
CCCCOc1ccc([N+](=O)[O-])cc1C(=O)O	0	0	0	0	0	0	-
C=CC[C@@H](CC(=O)N(CCO)Cc1ccccc1)C(=O)N[C@H](COC(=O)[C@@H](CC=C)CC(=O)OC(C)(C)C)Cc1ccccc1	0	50.0	0	0	-	0	69.8
CC(C)C(NS(=O)(=O)c1cccc2nsnc12)C(=O)Nc1nccs1 (stereo not drawn)	0	0	0	0	0	0	-
Cc1ccc(C(=O)N/C(=C\c2cccs2)C(=O)NCC2CCCO2)cc1C (stereo not drawn)	0	-	0	0	0	0	-
COC(=O)C1=C(C)N(Cc2ccccc2)C(=NCC(C)C)N[C@H]1c1cccc(F)c1	0	92.5	0	0	-	0	73.0
CC(NC(=O)c1ccccc1Cl)C1CC2CCC1C2 (stereo not drawn)	0	-	0	0	0	0	-
CCOC(=O)c1ccc(NC(=S)NCCc2ccc(OC)c(OC)c2)cc1	0	0	0	0	0	0	-
CC(C)c1c(C(=O)N/N=C/c2ccc3c(c2)OCO3)nnn1-c1nonc1N	0	-	0	0	0	0	-
C=CC[C@@H](CC(=O)N(CCO)Cc1ccccc1)C(=O)N[C@@H](COC(=O)[C@@H](CC=C)Cc1ccc(F)cc1)Cc1ccccc1	0	74.8	0	0	-	0	62.5
O=C(NCCCN1CCCC1=O)c1cccc(S(=O)(=O)Nc2ccccc2Cl)c1	0	0	0	0	-	0	-
CSc1nnc(C)c(=O)n1COC(=O)/C=C/c1ccccc1	0	0	0	0	0	0	-
C=CC[C@@H](CC(=O)N(CCO)Cc1ccccc1)C(=O)N[C@H](COC(=O)[C@@H](CC=C)Cc1ccc(F)cc1)Cc1ccccc1	0	58.9	0	0	-	0	68.4

Screening results from PubChem BioAssay.
